According to ChEMBL document CHEMBL1132565 (J Med Chem, 1999):
Active and inactive are the calls of the source.

Experiments:
Mus musculus [1] = assay: Antinociceptive activity after subcutaneous administration in mice; the highest dose tested, 100 uM/Kg, was unable to produce a significant analgesia.; type: functional, organism-based
How it was run: (§1)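 Male CD-1 mice (25-30 g), peptide dissolved in sterile Ringer's solution and injected subcutaneously at 0.05 mL/10 g, 5-8 animals per dose. Hot plate at 55 °C, latency to back-paw licking or escape jump recorded. Cut-off 15 s. Mice not responding within 5 s before drug were excluded. Testing every 15 min for the first hour, then every 30 min. %MPE calculated. AD50 with 95% CL by Litchfield-Wilcox.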

Mus musculus [2] = assay: Antinociceptive activity after subcutaneous administration in mice. p<0.05 vs dermorphin; type: functional; how it was run: as §1
Mus musculus [3] = species: Mus musculus; assay: In vitro concentration required to inhibit electrically evoked twitch in isolated mouse vas deferens.; type: functional
How it was run: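 Mouse vas deferens field-stimulated with supramaximal bipolar rectangular pulses. Inhibition of the electrically evoked twitch measured. IC50 taken from concentration-response curves, at least six tissues.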

Mu-type opioid receptor = Mu-type opioid receptor (Mus musculus, UniProt P42866); assay: Displacement of [3H]-DAGO from Opioid receptor mu 1 of adult male mouse brain.; type: tissue-based
How it was run: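 Crude membranes from adult male Albino Swiss mouse brain, pre-incubated 30 min at 25 °C to remove endogenous opioids. Competition against [3H]DAGO 0.5 nM on 1 mg membrane protein in 50 mM Tris-HCl pH 7.4, 35 °C for 90 min. Nonspecific binding defined with 10 µM naloxone, 12 inhibitor concentrations. GF/B filtration and scintillation counting. Ki from competition curves, run in triplicate.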

[4] = target: Delta-type opioid receptor (Mus musculus, UniProt P32300); assay: Displacement of [3H]NLT from Opioid receptor delta 1 of adult male mouse brain.
[5] = Half-life time of enzymatic breakdown in mouse liver.; type: ADME
How it was run: (§2)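 Methanol added to stop each sample, followed by centrifugation. Residual activity in the supernatant was bioassayed on GPI or MVD and expressed as % of time-0 recovery. Three experiments.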

[6] = Half-life time of enzymatic breakdown in mouse brain.; type: ADME; how it was run: as §2
Cavia porcellus = species: Cavia porcellus; assay: In vitro concentration required to inhibit electrically evoked twitch in isolated guinea pig ileum.; type: functional
How it was run: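 Myenteric plexus-longitudinal muscle strips from male guinea pig small intestine, field-stimulated with supramaximal bipolar rectangular pulses. Inhibition of the electrically evoked twitch measured. IC50 taken from concentration-response curves, at least six tissues.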

Mus musculus [7] = assay: Antinociceptive activity after subcutaneous administration in mice.; type: functional; how it was run: as §1
Mus musculus [8] = assay: Antinociceptive activity after subcutaneous administration in mice was determined in analgesia hotplate test; type: functional; how it was run: as §1

Delta-type opioid receptor, sequence (P32300 whole entry): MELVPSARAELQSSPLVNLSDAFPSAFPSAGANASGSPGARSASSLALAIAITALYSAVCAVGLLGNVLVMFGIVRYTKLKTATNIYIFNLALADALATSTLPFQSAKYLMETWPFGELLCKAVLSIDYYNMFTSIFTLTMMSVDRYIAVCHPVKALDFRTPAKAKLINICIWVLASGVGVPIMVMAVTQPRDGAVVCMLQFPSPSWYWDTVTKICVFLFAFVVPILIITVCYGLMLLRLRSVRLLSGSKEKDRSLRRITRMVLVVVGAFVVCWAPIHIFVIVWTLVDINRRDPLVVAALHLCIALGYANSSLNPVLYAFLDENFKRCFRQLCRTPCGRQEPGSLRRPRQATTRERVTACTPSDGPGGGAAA
Mu-type opioid receptor, sequence (P42866 whole entry): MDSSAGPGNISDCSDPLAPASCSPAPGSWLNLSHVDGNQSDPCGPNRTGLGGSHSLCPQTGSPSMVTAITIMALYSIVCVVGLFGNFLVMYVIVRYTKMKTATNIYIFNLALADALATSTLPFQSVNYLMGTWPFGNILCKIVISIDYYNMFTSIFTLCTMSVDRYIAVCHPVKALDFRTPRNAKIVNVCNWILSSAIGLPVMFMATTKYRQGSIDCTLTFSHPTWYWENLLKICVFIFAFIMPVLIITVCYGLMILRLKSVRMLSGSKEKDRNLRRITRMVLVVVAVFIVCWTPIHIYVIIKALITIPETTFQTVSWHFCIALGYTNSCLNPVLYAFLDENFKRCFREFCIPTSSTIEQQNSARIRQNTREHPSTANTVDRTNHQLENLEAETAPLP

Compound | AD50 (Mus musculus [1]) | AD50 (Mus musculus [2]) | IC50 (Mus musculus [3]) | Ki (Mu-type opioid receptor) | Ki [4] | half-life [5] | half-life [6] | IC50 (Cavia porcellus) | AD50 (Mus musculus [7]) | AD50 (Mus musculus [8])
CC(C)[C@H](NC(=O)[C@H](CC(=O)O)NC(=O)[C@H](Cc1ccccc1)NC(=O)[C@@H](C)NC(=O)[C@@H](N)Cc1ccc(O)cc1)C(=O)N[C@H](C(=O)N[C@H](C)C(N)=O)C(C)C | inactive |  |  |  |  |  |  |  |  | 
C[C@@H](NC(=O)[C@@H](N)Cc1ccc(O)cc1)C(=O)N[C@@H](Cc1ccccc1)C(=O)NCC(=O)N[C@@H](Cc1ccc(O)cc1)C(=O)N1C[C@H](O)C[C@H]1C(=O)N[C@@H](CCCCN)C(N)=O |  | 0.9 µM/kg | 35 nM | 0.5 nM | 1410 nM | 20 min | 30 min | 2.1 nM |  | 
C[C@@H](NC(=O)[C@@H](N)Cc1ccc(O)cc1)C(=O)N[C@@H](Cc1ccccc1)C(=O)NCC(=O)N[C@@H](Cc1ccc(O)cc1)C(=O)N1CCC[C@H]1C(=O)N[C@@H](CO)C(N)=O [DERMORPHIN] |  |  | 19 nM | 1.1 nM |  | 10 min | 20 min | 1.5 nM | 2.4 µM/kg | 
CC(C)[C@H](NC(=O)[C@H](CC(=O)O)NC(=O)[C@H](Cc1ccccc1)NC(=O)[C@@H](C)NC(=O)[C@@H](N)Cc1ccc(O)cc1)C(=O)N[C@H](C(=O)N[C@H](C)C(=O)O[C@H]1O[C@H](O)[C@H](O)[C@@H](O)[C@H]1O)C(C)C |  |  |  |  |  |  |  |  |  | 19 µM/kg
CC(=O)O[C@@H]1[C@H](O)[C@@H](O)[C@@H](O)O[C@@H]1COC(=O)[C@H](C)NC(=O)[C@@H]1CCCN1C(=O)[C@H](Cc1ccc(O)cc1)NC(=O)CNC(=O)[C@H](Cc1ccccc1)NC(=O)[C@@H](C)NC(=O)[C@@H](N)Cc1ccc(O)cc1 |  |  | 65 nM | 11.2 nM | > 5000 nM |  |  | 6 nM | 6.6 µM/kg | 
CC(=O)O[C@H]1[C@@H](OC(=O)[C@H](C)NC(=O)[C@@H](NC(=O)[C@@H](NC(=O)[C@H](CC(=O)O)NC(=O)[C@H](Cc2ccccc2)NC(=O)[C@@H](C)NC(=O)[C@@H](N)Cc2ccc(O)cc2)C(C)C)C(C)C)O[C@H](O)[C@H](O)[C@H]1O |  |  | 43 nM | 2830 nM | 160 nM |  |  | > 2000 nM |  | 
C[C@H](NC(=O)[C@@H]1CCCN1C(=O)[C@H](Cc1ccc(O)cc1)NC(=O)CNC(=O)[C@H](Cc1ccccc1)NC(=O)[C@@H](C)NC(=O)[C@@H](N)Cc1ccc(O)cc1)C(N)=O |  |  | 24 nM | 1.2 nM | 1110 nM |  |  | 1.6 nM |  | 
CC(C)[C@H](NC(=O)[C@H](CC(=O)O)NC(=O)[C@H](Cc1ccccc1)NC(=O)[C@@H](C)NC(=O)[C@@H](N)Cc1ccc(O)cc1)C(=O)N[C@H](C(=O)NCC(N)=O)C(C)C [DELTORPHIN C] |  |  | 0.2 nM | 1980 nM |  | 110 min | 240 min | 1240 nM | 87 µM/kg | 
CC(C)[C@H](NC(=O)[C@H](CC(=O)O)NC(=O)[C@H](Cc1ccccc1)NC(=O)[C@@H](C)NC(=O)[C@@H](N)Cc1ccc(O)cc1)C(=O)N[C@H](C(=O)N[C@@H](C)C(=O)O[C@H]1O[C@H](O)[C@H](O)[C@@H](O)[C@H]1O)C(C)C |  |  | 36 nM | 1590 nM | 176 nM |  |  | > 2000 nM |  | 
C[C@H](NC(=O)[C@@H]1CCCN1C(=O)[C@H](Cc1ccc(O)cc1)NC(=O)CNC(=O)[C@H](Cc1ccccc1)NC(=O)[C@@H](C)NC(=O)[C@@H](N)Cc1ccc(O)cc1)C(=O)OC[C@H]1O[C@H](O)[C@H](O)[C@@H](O)[C@H]1O |  |  | 55 nM | 2.5 nM | 2850 nM |  |  | 4 nM |  | 1.1 µM/kg
CC(C)[C@H](NC(=O)[C@H](CC(=O)O)NC(=O)[C@H](Cc1ccccc1)NC(=O)[C@@H](C)NC(=O)[C@@H](N)Cc1ccc(O)cc1)C(=O)N[C@H](C(=O)N[C@H](CO)C(=O)OC[C@H]1O[C@H](O)[C@H](O)[C@@H](O)[C@@H]1O)C(C)C |  |  |  |  |  |  |  |  |  | 44 µM/kg
C[C@@H](NC(=O)[C@@H](N)Cc1ccc(O)cc1)C(=O)N[C@@H](Cc1ccccc1)C(=O)NCC(=O)N[C@@H](Cc1ccc(O)cc1)C(=O)N1CCC[C@H]1C(=O)N[C@@H](CO)C(=O)OC[C@H]1O[C@H](O)[C@H](O)[C@@H](O)[C@@H]1O |  |  | 40 nM |  |  | 30 min | 38 min | 3.5 nM |  | 1.4 µM/kg
CC(C)[C@H](NC(=O)[C@H](CC(=O)O)NC(=O)[C@H](Cc1ccccc1)NC(=O)[C@@H](C)NC(=O)[C@@H](N)Cc1ccc(O)cc1)C(=O)N[C@H](C(=O)N[C@@H](C)C(N)=O)C(C)C |  |  | 6.9 nM | 1900 nM | 40 nM |  |  | > 2000 nM |  | 
CC(=O)O[C@H]1[C@H](O)[C@@H](O)[C@@H](O)O[C@@H]1COC(=O)[C@H](CO)NC(=O)[C@@H]1CCCN1C(=O)[C@H](Cc1ccc(O)cc1)NC(=O)CNC(=O)[C@H](Cc1ccccc1)NC(=O)[C@@H](C)NC(=O)[C@@H](N)Cc1ccc(O)cc1 |  |  | 18 nM |  |  | 60 min | 90 min | 8.2 nM | 4.6 µM/kg | 
CC(=O)O[C@H]1[C@@H](OC(=O)[C@@H](C)NC(=O)[C@@H](NC(=O)[C@@H](NC(=O)[C@H](CC(=O)O)NC(=O)[C@H](Cc2ccccc2)NC(=O)[C@@H](C)NC(=O)[C@@H](N)Cc2ccc(O)cc2)C(C)C)C(C)C)O[C@H](O)[C@H](O)[C@H]1O |  |  |  |  |  |  |  |  |  | 61 µM/kg
CC(C)[C@H](NC(=O)[C@H](CC(=O)O)NC(=O)[C@H](Cc1ccccc1)NC(=O)[C@@H](C)NC(=O)[C@@H](N)Cc1ccc(O)cc1)C(=O)N[C@H](C(=O)N[C@@H](CO)C(N)=O)C(C)C |  |  | 4.3 nM | 1100 nM | 30 nM |  |  | 1400 nM |  | 
CC(=O)O[C@H]1[C@H](O)[C@@H](O)[C@@H](O)O[C@@H]1COC(=O)[C@H](CO)NC(=O)[C@@H](NC(=O)[C@@H](NC(=O)[C@H](CC(=O)O)NC(=O)[C@H](Cc1ccccc1)NC(=O)[C@@H](C)NC(=O)[C@@H](N)Cc1ccc(O)cc1)C(C)C)C(C)C |  |  | 2.7 nM | 1920 nM | 28 nM | 240 min | > 240 min | 1900 nM |  | 
CC(=O)O[C@H]1[C@H](O)[C@@H](O)[C@@H](O)O[C@@H]1COC(=O)[C@@H](CO)NC(=O)[C@@H](NC(=O)[C@@H](NC(=O)[C@H](CC(=O)O)NC(=O)[C@H](Cc1ccccc1)NC(=O)[C@@H](C)NC(=O)[C@@H](N)Cc1ccc(O)cc1)C(C)C)C(C)C |  |  |  |  |  |  |  |  | 70 µM/kg | 
CC(C)[C@H](NC(=O)[C@H](CC(=O)O)NC(=O)[C@H](Cc1ccccc1)NC(=O)[C@@H](C)NC(=O)[C@@H](N)Cc1ccc(O)cc1)C(=O)N[C@H](C(=O)N[C@@H](CO)C(=O)OC[C@H]1O[C@H](O)[C@H](O)[C@@H](O)[C@@H]1O)C(C)C |  |  | 3.1 nM | 879 nM | 23 nM | 180 min | > 240 min | 1600 nM |  | 
